Reference: PubChem BioAssay AID504383 (The Scripps Research Institute Molecular Screening Center, 2011)
Hit rate of the full screen: of about 2,500 compounds, about 1,200 (48%) were called active. So high a share suggests a set chosen from earlier hits. The list shows a part of the results. Unmarked numbers belong to inactive results.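 How the source made its calls: active means mean activation above the low control average plus 3 SD, as set in the primary screen (cut at about 12% in these data); inactive means the rest.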

These molecules were tested against Troponin I, cardiac muscle (Homo sapiens) + Troponin T, cardiac muscle (Homo sapiens) + Troponin C, slow skeletal and cardiac muscles (Homo sapiens) (UniProt P19429+P45379+P63316) (assay: calcium sensitizers of cardiac thin filaments – biochemical, IANBD-TnC fluorescence, triplicate, confirmation (AID 504383;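 further: 0% = DMSO at 0.472 mM calcium and 100% = DMSO at 2.9 mM calcium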)). Settings: IANBD-labeled cardiac RTF, Ca2+ sensitivity fluorescence, at 7.2 µM, stronger effect = higher value, tested at EC20 calcium, 0.472 mM.
Summary of the method: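 Material: labelled regulated thin filaments; Reagent: 0.472 mM calcium; Incubation: 15 min compound incubation with filaments at 25 °C; Detection: filament fluorescence intensity; Evaluation: fluorescence increase normalised to calcium controls; Benchmarks: low control EC20 calcium, high control EC100 calcium.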

Compound	activation
C/C(=N\N1CCCCC1c1cccnc1)c1c(O)n(C2CCCCC2)c(=S)[nH]c1=O (configuration not stated)	68.2% (active)
CCC(CO)NC(=O)C1C=C2c3cccc4[nH]cc(c34)CC2N(C)C1 (configuration not stated)	9.84%
COc1ccc(N2C(=O)NC(=O)/C(=C\c3cn(C)c4ccccc34)C2=O)cc1	3.56%
CCN(CC)c1ccc(C=C2C(=O)N(C)C(=S)N(C)C2=O)o1	8.61%
O=C(CN1CCN(c2ccccc2F)CC1)Nc1cccnc1Cl	27.1% (active)
Cc1cc(Cl)ccc1C(=O)C1CCCN(C2CCSCC2)C1 (configuration not stated)	2.78%
CC1=C[C@@H]2c3cccc4[nH]cc(c34)C[C@H]2N(C)C1	50% (active)
O=C1NC(=O)N(c2cccc(Cl)c2)C(=O)/C1=C\c1ccc(Sc2nc3ccccc3[nH]2)o1	11.5%
CCCc1cc(=O)oc2cc(OCC(=O)N3CCC(C(=O)O)(c4ccccc4)CC3)ccc12	10.7%
CCc1ccccc1N1C(=O)/C(=C/c2ccc(N3CCN(C)CC3)o2)C(=O)NC1=S	1030% (active)
O=C1NC(=O)N(c2ccc3c(c2)OCO3)C(=O)/C1=C\c1ccc(N2CCCCC2)o1	-1.01%
C=CCN1C(=O)/C(=C/c2ccc(N3CCOCC3)o2)C(=O)NC1=S	29.1% (active)
Cc1cc(C)c(Cn2c(C(=O)O)c(C=O)c3ccccc32)c(C)c1	10.3%
Cc1cccc(N2C(=O)/C(=C/c3ccc(N4CCN(C)CC4)o3)C(=O)NC2=S)c1C	16.4% (active)
CN1C(=O)/C(=C\c2ccc(N3CCCCC3)o2)C(=O)NC1=S	8.33%
CCN(CC)CCCOC(=O)C(OC(C)C)(c1ccccc1)c1ccccc1	57.9% (active)
Cn1cc(C=C(C#N)C#N)c2ccccc21	69.5% (active)
COCCNC(=O)c1c(N)n(Cc2ccco2)c2nc3ccccc3nc12	16.3% (active)
CN1C(=O)/C(=C/c2ccc(N3CCCCCC3)o2)C(=O)NC1=S	39% (active)
CCCCn1c(O)c(/C=C/C=Nc2ccccc2)c(=O)[nH]c1=O	10%
Cc1ccc(N2C(=O)NC(=O)/C(=C\c3ccoc3)C2=O)cc1	4.43%
O=c1[nH]c(=S)n(-c2ccccc2Cl)c(O)c1C=NCCN1CCNCC1	1670% (active)
CN1C(=O)C(=Cc2ccc(N3CCCCCC3)o2)C(=O)N(C)C1=S	94.7% (active)

Compound	activation
O=Cc1c(C(=O)O)n(Cc2ccc(Cl)cc2)c2ccccc12	7.27%
CCN(CC)c1ccc(/C=C2\C(=O)NC(=S)N(c3ccc(OC)cc3OC)C2=O)o1	8.36%
COc1ccc2c3c([nH]c2c1)C(C)=NCC3	9.9%
CC1=NCCc2c1[nH]c1cc(O)ccc21	5.4%
COC(=O)C1=C(c2ccc(F)cc2OCc2ccccc2)C[C@@H]2CC[C@H]1N2C(=O)NCc1ccc(OC)c(OC)c1	154% (active)
CN1/C(=C\C=C2C(=O)NC(=S)NC2=O)C(C)(C)c2ccccc21	10.4%
COc1ccc(OC)c(-n2c(O)c(C=NCCN3CCNCC3)c(=O)[nH]c2=S)c1	27.9% (active)
Cc1ccc(-n2c(O)c(C=NCC3CCCO3)c(=O)[nH]c2=O)c(C)c1 (configuration not stated)	7.57%
O=c1[nH]c(=S)n(-c2ccc(Br)cc2)c(O)c1C=Nc1ccc(N2CCOCC2)cc1	6.9%
Cc1cc(C=C(C#N)C#N)ccc1N1CCCC1	13% (active)
Cc1cc(N(CCCl)CCCl)ccc1C=Cc1ccncn1	17.4% (active)
COc1cc(/C=C2/C(=O)NC(=O)N(c3ccc(C)cc3)C2=O)cc(OC)c1OC	6.29%
CNS(=O)(=O)c1ccc(N=Cc2c(O)n(-c3ccccc3)c(=O)[nH]c2=O)cc1	37.6% (active)
CCN(CC)c1ccc(/C=N/c2sc3c(c2C#N)C2CCN3CC2)c(O)c1	7.45%
CN1Cc2c(c(C#N)c(N)n(C)c2=S)CC1(C)C	4.38%
O=C1NC(=O)C(=Cc2cn(CCOc3ccc4c(c3)OCO4)c3ccccc23)C(=O)N1	12.6% (active)
NC(=O)c1c(NC(=O)c2ccc(S(=O)(=O)N(CCCl)CCCl)cc2)sc2c1CCCCC2	14.1% (active)
Cc1cccc(N2C(=O)NC(=O)/C(=C\c3ccc4c(c3)CCCN4Cc3ccccc3)C2=O)c1	4.9%
Cc1ccccc1N1C(=O)NC(=O)/C(=C\c2cc(Br)c(N3CCOCC3)o2)C1=O	11%
COC(=O)C1=C(c2cccc(OC)c2OC)C[C@@H]2CC[C@H]1N2C(=O)NCc1ccco1	13.3% (active)
C=CCn1c(O)c(C=NC2CCN(Cc3ccccc3)CC2)c(=O)[nH]c1=O	6.93%
CCn1c(O)c(C=Nc2ccc(N3CCOCC3)cc2)c(=O)n(CC)c1=S	88.4% (active)
CCCc1cc(=O)oc2cc(OCC(=O)N3C[C@H]4C[C@@H](C3)c3cccc(=O)n3C4)ccc12	113% (active)

Compound	activation
CCCCCCC(=O)N/N=C/c1c(O)n(CCc2ccccc2)c(=O)[nH]c1=O	-0.94%
FC(F)(F)c1ccc2c(c1)nnn2C1CCN(Cc2nnnn2Cc2ccccc2)CC1	4.26%
CN1CCN(c2ccc(/C=C3\C(=O)NC(=S)N(c4cccc(Br)c4)C3=O)o2)CC1	4.38%
COc1ccccc1N1C(=O)NC(=O)/C(=C/c2ccc3c4c(cccc24)CC3)C1=O	2.54%
O=c1[nH]c(=O)n(C2CCCCC2)c(O)c1/C=C/C=Nc1ccccc1	12.3% (active)
CCN(CC)c1ccc(/C=C2\C(=O)NC(=S)N(C)C2=O)o1	25.4% (active)
Cc1ccccc1N1C(=O)NC(=O)/C(=C/c2ccc(N3CCOCC3)o2)C1=O	42.7% (active)
Cn1c(O)c(/C=C/C=Nc2ccccc2)c(=O)n(C)c1=O	9.76%
O=c1[nH]c(=O)n(-c2ccccc2)c(O)c1/C=C/C=Nc1ccccc1	8.9%
CN1C(=O)C(=Cc2ccc(N3CCOCC3)o2)C(=O)N(C)C1=O	50.2% (active)
CCOc1ccc(N2C(=O)NC(=O)/C(=C\c3ccc(N4CCCCC4)o3)C2=O)cc1	154% (active)
COc1ccc(CC(=O)N2CCN(C)CC2)cc1OC	13.3% (active)
Cc1ccc(/C=C2/Sc3ccc(C(=O)N4CCC5(CC4)OCCO5)cc3NC2=O)cc1	106% (active)
O=c1[nH]c(O)c(C=Nc2ccccc2Oc2ccccc2)c(=O)[nH]1	10.2%
CCOCCCNC(=O)C1c2cc(OC)c(OC)cc2C(=O)N2CCCCC12 (configuration not stated)	2.74%
COc1ccc(N2C(=O)/C(=C/c3ccc(N(C)C)o3)C(=O)NC2=S)cc1	338% (active)
COc1cccc2c1C(=O)c1c(O)c3c(c(O)c1C2=O)CC(O)(C(C)=NO)CC3OC1CC(N)C(O)C(C)O1 (configuration not stated)	4.26%
COCCOC(=O)c1c(N)n(Cc2ccco2)c2nc3ccccc3nc12	8.08%
N#CC(C#N)=Cc1ccc(-c2ccccc2F)o1	45.7% (active)
Cc1cccc(-n2c(O)c(/C=C/C=Nc3ccccc3)c(=O)[nH]c2=O)c1	414% (active)
O=C1NC(=O)N(Cc2ccccc2)C(=O)/C1=C\N1CCCc2ccccc21	3.9%
COc1ccc(-n2c(O)c(/C=C/C=Nc3ccccc3)c(=O)[nH]c2=O)cc1	5.05%
Nc1ccc2ccc3cccc[n+]3c2c1	11.7% (active)

Compound	activation
C=CCN1C(=O)/C(=C\c2ccc(N3CCOCC3)o2)C(=O)NC1=S	4%
CN1C[C@H](CO)C=C2c3cccc4[nH]cc(c34)C[C@H]21	-3.89%
Cc1cc(N2CCCC2)ccc1C=C(C#N)C#N	95.7% (active)
O=C1NC(=O)C(=Cc2ccc(N3CCOCC3)o2)C(=O)N1	2.33%
N#CC(C#N)=Cc1ccc(C=C(C#N)C#N)cc1	1.09%
O=C1NC(=O)N(c2ccc3c(c2)OCO3)C(=O)/C1=C/c1ccc(N2CCCC2)o1	3.64%
Cc1ccc(-n2c(O)c(/C=C/C=Nc3ccccc3)c(=O)[nH]c2=O)cc1	26.4% (active)
CCCCN1C(=O)NC(=O)C2(Cc3ccccc3N3CCOCC32)C1=O (configuration not stated)	4.27%
Nc1c(C(=O)NCC2CCCO2)c2nc3ccccc3nc2n1Cc1ccco1 (configuration not stated)	1930% (active)
CCN(CC)c1ccc(N=Cc2c(O)n(Cc3ccco3)c(=O)[nH]c2=O)cc1	5.39%
CCCCC(=O)N/N=C/c1c(O)n(CC)c(=S)n(CC)c1=O	4.35%
O=c1[nH]c(O)c(/C=C2\C=Nc3ccc(OCc4ccccc4)cc32)c(=O)[nH]1	8.62%
CN1C(=O)C(=Cc2sc(=O)n(-c3ccccc3)c2N2CCCCC2)C(=O)N(C)C1=O	3.11%
CN1C(=O)C(=Cc2ccc(N3CCOCC3)o2)C(=O)N(C)C1=S	10.3%
CCN1C(=O)C(=Cc2ccc(N3CCOCC3)o2)C(=O)N(CC)C1=S	7.34%
COC(=O)C1=C(c2cccc(OC)c2OC)C[C@@H]2CC[C@H]1N2C(=O)NCCCOC(C)C	5.72%
CCCCn1c(O)c(C(=O)/C=C/c2c[nH]c3ccccc23)c(=O)[nH]c1=O	14.8% (active)
Cn1c(O)c(/C=C/C=Nc2ccccc2)c(=O)n(C)c1=S	21.7% (active)
CCN(CC)c1ccc(/C=C/[N+](=O)[O-])cc1	19.8% (active)
CN1CCc2cc3c(c4c2C1Cc1ccccc1-4)OCO3 (configuration not stated)	13.5% (active)
O=c1[nH]c(=O)n(Cc2ccc(F)cc2)c(O)c1/C=N/Nc1ccccc1	107% (active)
COc1ccc(CN2C(=O)NC(=O)/C(=C/c3ccoc3)C2=O)cc1	10.9%
OC12CCCCC1C(c1ccccc1)NCC2 (configuration not stated)	7.25%
